Screens deposited in PubChem BioAssay by Johns Hopkins Ion Channel Center.
KCNQ1 pot – human KCNQ1 channel potentiation or activation. CHO-K1 KCNQ1, thallium flux FluxOR fluorescence; hits give high values. B-score at 10 µM. hit rate 0.35% among 310,000;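 active = fluorescence ratio B-score, a plate-corrected score, at least three library SD, with initial intensity B-score within 5 SD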
Target sequence (P51787 whole entry, looked up): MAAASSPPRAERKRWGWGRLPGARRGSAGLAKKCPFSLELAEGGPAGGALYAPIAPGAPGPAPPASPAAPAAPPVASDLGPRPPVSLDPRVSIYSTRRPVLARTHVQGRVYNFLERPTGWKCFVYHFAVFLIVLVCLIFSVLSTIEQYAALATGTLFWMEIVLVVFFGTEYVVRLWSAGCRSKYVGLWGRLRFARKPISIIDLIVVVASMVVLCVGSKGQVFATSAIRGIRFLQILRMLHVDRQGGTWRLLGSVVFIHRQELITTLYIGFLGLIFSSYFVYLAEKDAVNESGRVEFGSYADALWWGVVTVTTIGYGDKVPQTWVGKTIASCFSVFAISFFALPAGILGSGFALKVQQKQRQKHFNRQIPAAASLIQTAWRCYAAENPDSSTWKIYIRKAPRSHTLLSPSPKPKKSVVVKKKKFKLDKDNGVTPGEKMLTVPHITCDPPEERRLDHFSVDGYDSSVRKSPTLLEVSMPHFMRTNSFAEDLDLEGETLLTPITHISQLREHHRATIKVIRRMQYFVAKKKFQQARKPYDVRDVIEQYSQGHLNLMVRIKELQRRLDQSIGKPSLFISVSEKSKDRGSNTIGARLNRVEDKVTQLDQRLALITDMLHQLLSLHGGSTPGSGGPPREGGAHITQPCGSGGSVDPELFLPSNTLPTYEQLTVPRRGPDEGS
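Material: CHO-K1 cells stably expressing KCNQ1. Medium: assay buffer for compound exposure, DMSO matched across wells. Reagent: K+/Tl+ depolarizing stimulus. Compound dosing: single-concentration screen. Times: 37 °C overnight plating, 90-min dark dye load, 20-min compound pretreatment. Technique: FluxOR Tl+ flux fluorescence.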
KCNK3 block – human KCNK3 channel inhibition, primary screen; CHO-KCNK3 thallium flux, FluxOR fluorescence; hits give low values; B-score at 10 µM; hit rate 0.84% among 340,000; AID 602410;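 active = B-score under library mean minus 4 SD, starting fluorescence ratio at most library mean plus 5 SD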;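 also: more negative B-score means stronger inhibition of thallium flux through KCNK3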
KCNQ1 block – human KCNQ1 channel inhibition. CHO-K1 KCNQ1, FluxOR thallium flux fluorescence; hits give high values. P51787. hit rate 1.3% among 310,000. B-score at 10 µM;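 active = compounds whose thallium flux B-score, printed positive for inhibition, exceeds three library SD while starting fluorescence stays within three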;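 also: channel opened by potassium depolarization with thallium stimulus after 20 min compound exposure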
hERG rescue – shields human hERG channel from block by proarrhythmic agents; hit rate 0.51% among 310,000; activation (rescue from dofetilide block), less the hit threshold, % at 10 µM; CHO-hERG, FluxOR thallium flux, dofetilide IC70 present; Q12809;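 active = activation above the mean of controls blocked by dofetilide plus 5 SD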;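 also: thallium influx through hERG after potassium depolarization seen as dye fluorescence rise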
Kir21 block – inhibitors of mouse Kir2.1 inward-rectifier potassium channel; B-score at 10 µM; hit rate 0.85% among 310,000; HEK293-Kir2.1, FluxOR thallium flux fluorescence; hits give low values; P35561;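 active = fluorescence ratio B-score at or below minus 3 SD of library scores, with starting-brightness B-score within 2 SD, cut at about -4.2 in these data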;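 also: channel flux triggered by added potassium and thallium sulfate stimulus; B-score of peak minus minimum fluorescence over baseline after thallium stimulus; more negative B-score means stronger Kir2.1 block with less thallium influx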
KCNK9 inh – inhibitors of human KCNK9 two-pore domain potassium channel | HEK293 KCNK9, FluxOR thallium flux fluorescence; hits give low values | B-score at 10 µM | hit rate 1.2% among 310,000 | AID 488922;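 active = ratio B-score over 3 SD below the library mean, with starting fluorescence within 5 SD of its mean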;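 also: negative B-score means less thallium flux so channel inhibition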
KCNK3 confirm – confirmation of human KCNK3 two-pore domain potassium channel inhibitors; ratio percent of control, % at 10 µM; AID 651638; CHO-KCNK3 thallium flux, FluxOR fluorescence; 0% buffer, 100% carvedilol maximal block; shares compounds with KCNK3 block; hit rate 99% among 2,400;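 active = ratio percent of control, averaged over triplicates, above buffer control mean plus 5 SD, cut at about 64% in these data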;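 also: ratio is the fluorescence rise from min to max over baseline after thallium stimulus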
KCNK3 noninduced – activity in cells without induced KCNK3 expression. shares compounds with KCNK3 block. non-induced KCNK3 parental cells, FluxOR thallium flux; hits give low values. thallium flux ratio (lower = more inhibition) at 10 µM. hit rate 40% among 2,400. AID 651747;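 active = thallium flux ratio, averaged over three wells, more than 5 SD below the buffer control mean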;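 also: host cells are CHO cells without KCNK3 induction; ratio is peak minus trough fluorescence over baseline then normalized to buffer controls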
Numbers without * were called inactive; i = inactive; x = not tested or not shown. This is a sample that favours compounds with a hit; in the whole collection about 3.7% have one here.

SMILES | KCNQ1 pot | KCNK3 block | KCNQ1 block | hERG rescue | Kir21 block | KCNK9 inh | KCNK3 confirm | KCNK3 noninduced
O=C1CN(C(=O)COC(=O)c2ccc[n+]([O-])c2)c2ccccc2N1 | i | i | i | -3 | -1.2 | i | x | x
O=S(=O)(O)c1cccc2cccc(Nc3ccccc3)c12 | i | i | i | -3 | 0.07 | i | x | x
CCC1(CC)Cc2ccccc2C(=O)N1 | i | i | i | -3 | 0.47 | i | x | x
COCCNC(=S)N/N=C/c1c2ccccc2cc2ccccc12 | i | -14* | i | -27 | 0.64 | i | 110* | i
O=C(COC(=O)c1cnc(Cl)c(Cl)c1)NC1CC1 | x | i | x | x | x | x | x | x
COc1ccc(C(=O)COc2cccc(NC(=O)c3ccco3)c2)cc1 | i | i | i | -15 | 0.76 | i | x | x
CC(C)C[C@H](NC(=O)c1[nH]cnc1C(=O)Nc1ccccc1)C(=O)OC(C)(C)C | i | i | i | -11 | -0.04 | i | x | x
COc1cc(Nc2nc3ccccc3nc2NS(=O)(=O)c2ccc([N+](=O)[O-])cc2)cc(OC)c1OC | i | -12* | 10* | -13 | 2.4 | i | 129* | 0.12*
COC(=O)c1cccc(NC(=O)CC2C(=O)NCCN2C(=O)Nc2cc(C)cc(C)c2)c1 (stereo not drawn) | i | -9.2* | i | -16 | 0.05 | i | 119* | 0.14*
CC(Oc1ccccc1Cl)C(=O)Nc1ccccc1C(=O)N1CCOCC1 (stereo not drawn) | i | i | i | -10 | -1.2 | i | x | x
COc1ccccc1C(=O)Nc1ccccc1SC(=O)c1ccccc1OC | i | -9.4* | i | -20 | 0.11 | -13* | 113* | i
CC1=NN(c2ccccc2)C(=O)/C1=C\C=C1/N(C)c2ccccc2C1(C)C | i | i | i | -12 | 3.1 | i | x | x
O=C(c1ccc(-c2cccc([N+](=O)[O-])c2)o1)N1CCN(c2ccc([N+](=O)[O-])cc2)CC1 | x | i | x | x | x | x | x | x
CCC[C@@H]1CCCO[C@@](C(=O)NCc2ccc(S(C)(=O)=O)cc2)(C(F)(F)F)C1 | i | i | i | -3 | 0.06 | i | x | x
CCN1C(=O)C(=O)N(Cc2ccc(OC)c(F)c2)C1=O | i | i | i | -2 | -0.76 | i | x | x
Cc1ccc(S(=O)(=O)NCC(C)n2nc(C)cc2C)cc1 (stereo not drawn) | i | i | i | 1 | -0.09 | i | x | x
CCOC(=O)c1ccccc1NC(=O)c1ccc2c(SCC(=O)O)c3c(nc2c1)CCCC3 | i | -9.7* | i | -36 | 0.41 | i | 123* | i
COCCCNC(=O)C(C#N)c1nc2ccccc2nc1N1CCCC1 (stereo not drawn) | i | i | i | -9 | 0.61 | i | x | x
CCn1c(=O)c([N+](=O)[O-])c(NCCN(C)C)c2ccccc21 | i | i | i | -10 | 1.2 | i | x | x
COc1ccc(CN2CCNC(=O)C2CC(=O)N2CCCO2)c(OC)c1 (stereo not drawn) | i | i | i | -9 | 0.9 | i | x | x
Cc1ccc(S(=O)(=O)N2[C@@H](c3ccc(Br)cc3)C(C(=O)O)=CC[C@H]2c2cccs2)cc1 | x | i | x | x | x | x | x | x
Cc1ccccc1C1CC(=O)c2ccccc2C1C (stereo not drawn) | x | i | x | x | x | x | x | x
CN(CC(=O)Nc1ccc(F)cc1Cl)Cc1cccs1 | i | -9.5* | i | -5 | 0.3 | i | 85* | i
O=C(c1ccccc1OCc1ccc(Cl)cc1)N1CCN(c2ccccn2)CC1 | i | -9* | i | -18 | -1.8 | i | 119* | i
S=C(NCCSCc1ccc(Cl)cc1)Nc1ccccc1 | i | i | i | -16 | -3.3 | i | x | x
SMILES | KCNQ1 pot | KCNK3 block | KCNQ1 block | hERG rescue | Kir21 block | KCNK9 inh | KCNK3 confirm | KCNK3 noninduced
N#Cc1cnc(NCc2ccc(Cl)cc2Cl)nc1 | i | -12* | i | -11 | -1.2 | i | 108* | i
COC(=O)c1cn(CCOc2ccc(C)cc2)c2ccccc12 | i | -8.9* | i | -5 | -1.2 | i | 108* | i
O=C(CCNS(=O)(=O)c1ccccc1)NNC(=O)COc1ccc(Cl)cc1 | x | i | x | x | x | x | x | x
CCCc1cc(C(=O)Nc2cc(OC)ccc2OC)cs1 | i | -10* | i | -4 | 1.9 | i | 130* | 0.15*
CCCN1CCN(C(=O)Nc2cccc(C(F)(F)F)c2)CC1 | i | -10* | i | -11 | 0.18 | i | 106* | i
CCOC(=O)CN1C(=O)/C(=C/c2c(F)cccc2Cl)Oc2ccccc21 | i | -8.8* | 6* | -7 | -0.64 | -7.8* | 123* | i
Cc1[nH]n(-c2ccc(Cl)cc2)c(=O)c1C(=O)c1ccccc1 | i | i | i | -8 | 0.97 | i | x | x
CCc1c(O)nc(SCc2ccccc2)n(C(C)CC)c1=O (stereo not drawn) | i | i | i | -5 | -3.7 | i | x | x
CC(C)c1ccc(S(=O)(=O)Nc2ccc3c(c2)OCO3)cc1 | x | -11* | x | x | x | x | 122* | i
O=C(COC(=O)c1cccc2ccccc12)Nc1cccnc1Cl | i | i | i | -4 | 0.56 | i | x | x
O=C(CSc1nc2ccccc2c(=O)n1Cc1ccco1)c1ccc(F)cc1 | i | -9.6* | i | -10 | 0.88 | i | 112* | i
COc1ccc(C(=O)OCC(=O)c2c(N)n(C)c(=O)n(C)c2=O)c(OC)c1OC | x | i | x | x | x | x | x | x
Cc1sc2ncnc(N3CCC(C(=O)Oc4cccc(Cl)c4Cl)CC3)c2c1C | i | -9.1* | i | -1 | 0.67 | -8.1* | 96* | i
CN(C(=O)c1ccoc1)c1ccc2ccccc2c1 | i | -10* | i | -8 | 2.2 | i | 55* | i
Cc1ccc(NC(=S)N(CCN2CCOCC2)Cc2cc3cc4c(cc3[nH]c2=O)OCO4)cc1 | i | -11* | i | -12 | 0.02 | i | 92* | i
